We go through four compounds from article PMC5709104 (Haematologica, 2017).

The structures appear in SMILES notation. “Also recorded” adds a separate entry of the source. Bounds are passed on as bounds.

Series [1] relates to MOLM13 cells. As to the kind of experiment: Viable cell number and apoptosis by flow cytometry. The format is cell-based, human. In outline:
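Viable cell number and apoptosis in MOLM13 cells measured by flow cytometry. Single-agent runs used vehicle (0.1% DMSO) or varying doses of test compound for 48 h or 72 h. Combination runs used vehicle (0.2% DMSO), 1 μM cytarabine, test compound (10 or 50 nM) or both, for 48 h. Student's t-test against cytarabine-treated cells.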

The next series concerns resistant cells. The settings on record: cited from earlier work.
In series [2] the test system is refractory or relapse AML. The conditions noted are these: single agent; cited from earlier work.
In series [3] the test system is AXL. The settings on record: cited from earlier work.
Series [4] concerns MOLM13 cells in co-culture with MSC. Description: In vitro co-culture system with MSC, viability by flow cytometry. The format is cell-based, human. The settings on record: 50 nM, 72 hours. In outline:
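MOLM13 cells grown in monoculture or co-cultured with bone marrow-derived mesenchymal stromal cells (patient-derived, IRB-approved). Treated 72 h with vehicle or test compound. Viable cells measured by flow cytometry.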

Another series relates to Cyclin B1. As to the kind of experiment: Immunoblot analysis. The format is cell-based. The settings on record: 10 nM, 24 hours, MOLM13 and MV4;11. In outline:
(§1)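 MOLM13 and MV4;11 cells incubated 24 h with vehicle or varying doses of test compound, then lysed. Total protein separated by SDS-PAGE and immunoblotted, with infrared imaging detection. Densitometry ratios taken to tubulin loading control, or to the total protein for phospho-proteins.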

The test system of a further series is OCI-AML3. As to the kind of experiment: Reverse phase protein analysis. The format is cell-based. The conditions noted are these: RPPA, 24 hours, FLT3 WT OCI-AML3.
The next series concerns AXL mRNA. Description: qRT-PCR gene expression analysis. The format is cell-based. The settings on record: 24 hours.
Series [5] concerns MOLM13, MV4:11, OCI-AML3, and HL60 cells. Description: Trypan blue staining of cells collected for RPPA. The format is cell-based. The settings on record: all other cases (vehicle or ONO-7475, 24 hours; MOLM13, MV4:11, OCI-AML3, HL60).
The target in the next series is FLT3 (Homo sapiens, UniProt P36888). Description: Cell-based tyrosine kinase inhibition assay. The conditions noted are these: recombinant kinase expressing Ba/F3 cells, 48 hr.
A further series has as its system MOLM13 p53 shRNA cells. As to the kind of experiment: Viability and apoptosis by flow cytometry, p53 knockdown cells. The format is cell-based, human. The conditions noted are these: 10 nM, 48 hours. In outline:
(§2)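 MOLM13 cells carrying control shRNA (GFP target) or p53 shRNA incubated 48 h with varying doses of test compound. Viability and apoptosis measured by flow cytometry. p53 knockdown checked by immunoblot densitometry against tubulin. Student's t-test against GFP control.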

Series [6] deals with MOLM13 control shRNA (GFP) cells. As to the kind of experiment: Viability and apoptosis by flow cytometry, control shRNA cells. The format is cell-based, human. The settings on record: 10 nM, 48 hours. In outline: as §2
Another series relates to PLK1. Description: Immunoblot analysis. The format is cell-based. The settings on record: 50 nM or 100 nM, 24 hours, MOLM13 and MV4;11. An outline of the steps:
as §1

The next series deals with HL60 cells. Description: Viable cell number and apoptosis by flow cytometry. The format is cell-based. The conditions noted are these: FLT3 WT HL60, data not shown.
In the next series the test system is OCI-AML3 cells. As to the kind of experiment: Viable cell number and apoptosis by flow cytometry. The conditions noted are these: varying doses, 48 hours, OCI-AML3 (FLT3 WT). The format is cell-based. An outline of the steps:
(§3)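 MV4;11 and OCI-AML3 cells incubated 48 h with vehicle (0.1% DMSO) or varying doses of test compound. Viable cell number and apoptosis measured by flow cytometry.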

A further series relates to ERK phosphorylation. As to the kind of experiment: Immunoblot analysis. It is filed as cell-based. The conditions noted are these: 10 nM, 24 hours, MOLM13. In outline:
as §1

The subject of series [7] is MV4;11 cells. As to the kind of experiment: Viable cell number and apoptosis by flow cytometry. It is filed as cell-based. The conditions noted are these: 10 nM, 48 hours. In outline: as §3
For series [8], the system named is MOLM13 cells. Description: Reverse phase protein analysis. The format is cell-based, human. The conditions noted are these: RPPA, 10 nM, 50 nM or 100 nM, 24 hours, at least 2-fold.
In another series the test system is RB phosphorylation. As to the kind of experiment: Immunoblot analysis. The format is cell-based. The conditions noted are these: even at the lowest dose, 24 hours, MOLM13 and MV4;11. An outline of the steps:
as §1

Another series relates to CDK1. Description: Immunoblot analysis. The conditions noted are these: 10 nM, 24 hours, MOLM13 and MV4;11. The format is cell-based. In outline:
as §1

In series [9] the test system is MOLM13 cells. As to the kind of experiment: DNA synthesis and cell cycle assay. It is filed as cell-based, human. The conditions noted are these: 24 hours. In outline: (§4)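 MOLM13 and MV4;11 cells exposed to vehicle or varying doses of test compound for 24 h. Cell cycle status assessed by FX Cycle Violet DNA staining and DNA synthesis by EdU incorporation (Click-It EdU kit), both read by flow cytometry. Student's t-test against vehicle-treated cells.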

Series [10] concerns MV4;11 cells. Description: DNA synthesis and cell cycle assay. The format is cell-based. The settings on record: 24 hours. In outline: as §4
The test system of the next series is phosphorylation of S6. As to the kind of experiment: Immunoblot analysis. It is filed as cell-based. The conditions noted are these: 24 hours, MOLM13. An outline of the steps: as §1
The next series has as its system FLT3 phosphorylation. Description: Immunoblot analysis. The format is cell-based. The settings on record: 10 nM. An outline of the steps: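 MOLM13 and MV4;11 cells exposed to vehicle or test compound, lysed, total protein resolved by SDS-PAGE, immunoblotted for FLT3 phosphorylation, with infrared imaging detection. Tubulin as loading control.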
A further series relates to MOLM13 luc/gfp cells. As to the kind of experiment: Human AML murine xenograft model. It is filed as in vivo, NSG mice. An outline of the steps: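 MOLM13 cells lentivirally transduced with firefly luciferase/copGFP, injected into NSG mice. Control feed for one week, then control feed or feed containing 0.004% (~6 mg/kg daily; N=5 per group) or 0.013% (~20 mg/kg daily; N=9 control, N=10 treated) test compound. Leukemic burden by weekly IVIS imaging. Sternum (BM) and liver from moribund mice examined by H&E.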

For the next series, the system named is MCL-1. As to the kind of experiment: Immunoblot analysis. The format is cell-based. The conditions noted are these: 24 hours. In outline: as §1
Another series concerns CCNB1 mRNA. Description: qRT-PCR gene expression analysis. It is filed as cell-based. The conditions noted are these: 10 nM, 24 hours, MOLM13 and MV4;11. An outline of the steps:
(§5)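 MOLM13 and MV4;11 cells incubated 24 h with vehicle or varying doses of test compound. Total RNA extracted and reverse transcribed. PLK-1, CDK1 and CCNB1 transcripts quantified by TaqMan qRT-PCR and normalized to B2M.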

A further series relates to CDK1 mRNA. As to the kind of experiment: qRT-PCR gene expression analysis. It is filed as cell-based. The conditions noted are these: 10 nM, 24 hours, MOLM13 and MV4;11. An outline of the steps: as §5
Another series concerns the target MER (Homo sapiens, UniProt Q12866). As to the kind of experiment: Cell-based tyrosine kinase inhibition assay. The conditions noted are these: recombinant kinase expressing Ba/F3 cells, 48 hr.
Series [11] concerns AXL. Description: Immunoblot analysis. The settings on record: even at the lowest dose, 24 hours, MOLM13 and MV4;11. It is filed as cell-based. An outline of the steps:
as §1

The next series relates to PLK-1 mRNA. Description: qRT-PCR gene expression analysis. The conditions noted are these: 24 hours; for reduction of PLK-1 mRNA relative to B2M: MOLM13. The format is cell-based. An outline of the steps:
as §5

The next series deals with p38 phosphorylation. As to the kind of experiment: Immunoblot analysis. The format is cell-based. The conditions noted are these: 24 hours, MOLM13; due to reduction of total p38. In outline: as §1
The next series has as its system HL60. Description: Reverse phase protein analysis. It is filed as cell-based. The conditions noted are these: RPPA, 24 hours, FLT3 WT HL60.

MER, sequence (Q12866 21-999): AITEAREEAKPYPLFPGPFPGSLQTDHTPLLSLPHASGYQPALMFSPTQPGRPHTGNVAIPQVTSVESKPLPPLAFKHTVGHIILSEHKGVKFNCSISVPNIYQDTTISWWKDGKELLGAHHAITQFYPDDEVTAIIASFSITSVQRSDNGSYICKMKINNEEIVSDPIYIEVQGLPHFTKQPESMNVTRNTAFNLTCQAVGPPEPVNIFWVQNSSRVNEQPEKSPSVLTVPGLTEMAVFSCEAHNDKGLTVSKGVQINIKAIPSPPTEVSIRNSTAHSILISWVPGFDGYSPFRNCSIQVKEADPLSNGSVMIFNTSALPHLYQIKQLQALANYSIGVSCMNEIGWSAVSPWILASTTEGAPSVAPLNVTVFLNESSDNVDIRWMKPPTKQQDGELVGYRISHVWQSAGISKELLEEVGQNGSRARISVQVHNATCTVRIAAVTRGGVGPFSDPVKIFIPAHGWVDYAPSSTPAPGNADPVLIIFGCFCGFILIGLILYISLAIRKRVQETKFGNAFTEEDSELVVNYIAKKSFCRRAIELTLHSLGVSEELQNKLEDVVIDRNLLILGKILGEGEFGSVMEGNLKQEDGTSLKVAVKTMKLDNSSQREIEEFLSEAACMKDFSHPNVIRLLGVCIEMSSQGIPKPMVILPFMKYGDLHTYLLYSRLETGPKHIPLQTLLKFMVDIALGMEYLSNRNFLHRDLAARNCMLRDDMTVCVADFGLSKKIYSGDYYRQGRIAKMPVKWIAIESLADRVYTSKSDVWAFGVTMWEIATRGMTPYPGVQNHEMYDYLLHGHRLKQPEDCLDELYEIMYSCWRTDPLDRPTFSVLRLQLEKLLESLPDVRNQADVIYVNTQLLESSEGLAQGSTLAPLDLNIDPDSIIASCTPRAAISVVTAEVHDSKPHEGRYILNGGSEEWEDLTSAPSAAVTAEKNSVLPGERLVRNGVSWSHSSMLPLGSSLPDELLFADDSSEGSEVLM
FLT3, sequence (P36888 27-993): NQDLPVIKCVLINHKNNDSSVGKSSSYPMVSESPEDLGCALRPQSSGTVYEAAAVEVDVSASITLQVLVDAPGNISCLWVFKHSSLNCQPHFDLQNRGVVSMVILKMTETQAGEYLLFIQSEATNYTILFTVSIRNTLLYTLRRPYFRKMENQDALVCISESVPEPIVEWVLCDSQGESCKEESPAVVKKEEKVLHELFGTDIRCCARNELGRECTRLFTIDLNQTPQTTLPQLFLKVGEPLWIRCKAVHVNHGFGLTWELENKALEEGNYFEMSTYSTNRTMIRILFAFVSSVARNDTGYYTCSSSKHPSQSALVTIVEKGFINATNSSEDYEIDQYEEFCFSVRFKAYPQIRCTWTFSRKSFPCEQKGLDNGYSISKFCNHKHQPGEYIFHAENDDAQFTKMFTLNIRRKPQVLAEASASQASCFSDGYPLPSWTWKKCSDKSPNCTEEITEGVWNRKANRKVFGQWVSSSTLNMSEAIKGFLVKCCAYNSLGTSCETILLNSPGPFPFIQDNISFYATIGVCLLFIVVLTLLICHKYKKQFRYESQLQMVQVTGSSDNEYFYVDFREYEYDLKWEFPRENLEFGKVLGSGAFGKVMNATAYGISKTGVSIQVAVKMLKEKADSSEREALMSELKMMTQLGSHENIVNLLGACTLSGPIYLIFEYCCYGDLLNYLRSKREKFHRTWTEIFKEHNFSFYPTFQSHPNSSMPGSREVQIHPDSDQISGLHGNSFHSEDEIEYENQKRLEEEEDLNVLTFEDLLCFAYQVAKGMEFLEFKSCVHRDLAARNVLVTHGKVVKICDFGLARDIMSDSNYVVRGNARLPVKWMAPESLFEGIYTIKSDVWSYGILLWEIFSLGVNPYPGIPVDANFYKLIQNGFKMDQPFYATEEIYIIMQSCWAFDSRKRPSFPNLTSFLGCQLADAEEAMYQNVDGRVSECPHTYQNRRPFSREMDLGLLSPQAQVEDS

`Nc1ccn([C@@H]2O[C@H](CO)[C@@H](O)[C@@H]2O)c(=O)n1` [AraC, Cytarabine, reference compound]: the “viable cell numbers and apoptosis, single agent” value in the series with MOLM13 cells [1] (1 μM AraC alone, 48 hours, MOLM13) was “effective”.
Consider `Nc1nc(Nc2ccc3c(c2)CC[C@@H](N2CCCC2)CC3)nn1-c1cc2c(nn1)-c1ccccc1CCC2` [BGB324], for which the “sensitisation to a combination of decitabine and vorinostat” value in the series on resistant cells was “could sensitize resistant cells”.
On to `CCc1nc(C(N)=O)c(Nc2ccc(N3CCC(N4CCN(C)CC4)CC3)c(OC)c2)nc1NC1CCOCC1` [Gilteritinib, gilteritinib], for which, in [2], the “patients achieving some response” value is 40%, the “patients exhibiting inhibition of FLT3 phosphorylation” value is 90% and the tolerability result is reported as “well tolerated”. Moreover, in the series on AXL [3], the IC50 is 0.7 nM.
For the compound `COc1cc2nccc(Oc3ccc(NC(=O)c4cc5c(n(-c6ccccc6)c4=O)CCCC5=O)nc3)c2cc1OC` [ONO-7475], in [4], the “protection of AML cells by MSC from the inhibitor” value is given as “abrogated most of this effect”. In the series with Cyclin B1, the “Cyclin B1 protein” value is “potently suppressed”. Moreover, the “change (i.e., 2-fold) in the level of protein” value in the series with OCI-AML3 and with HL60 was “no significant change” throughout. The “increase of AXL mRNA relative to B2M” value is given as ~ 3.5 fold in the series with AXL mRNA (10 nM, MOLM13 and MV4;11); greater than 6 fold in the series with AXL mRNA (50 nM, MOLM13); greater than 8 fold in the series with AXL mRNA (50 nM, MV4;11). Also, in series [5], the “viable cells (Trypan blue)” value is recorded as greater than 95%. Besides, the IC50 at FLT3 came to 147 nM; at MER, 1 nM. Moreover, the apoptosis was ~ 20% in the series with MOLM13 p53 shRNA cells; “without inducing apoptosis” in [6]; “did not induce apoptosis” in the series with OCI-AML3 cells; “induced apoptosis” with MV4;11 cells [7]; “induced apoptosis” in the series with MOLM13 cells [1] (10 nM, 48 hours, MOLM13). Also, the values for the reduction of viability (with MOLM13 p53 shRNA cells; in series [6]) were greater than 70% and ~ 55%, respectively. Besides, the PLK1 protein entry in the series on PLK1 is “Little, if any, PLK1 was detected”. Further, the sensitivity to drug result in the series on HL60 cells is reported as “resistant”. Further, in the series on OCI-AML3 cells, the viable cell number entry is reported as “slightly reduced”. Further, in the series with ERK phosphorylation, the “reduction of ERK phosphorylation” value was ~ 50%. The “reduction of cell viability” value was greater than 50% in the series on MV4;11 cells [7] and greater than 50% with MOLM13 cells [1] (10 nM, 48 hours, MOLM13). Moreover, the “Proteins increased in MOLM13 cells by ONO-7475” value in the series on MOLM13 cells [8] was “H2AX (phospho; pS140)”. Besides, in the series with RB phosphorylation, the RB phosphorylation entry is listed as “blocked RB phosphorylation”. Besides, the CDK1 protein result in the series on CDK1 was “potently suppressed”. Moreover, the “suppression of DNA synthesis” value with MOLM13 cells [9] (5 nM) and in the series on MV4;11 cells [10] (5 nM) was greater than 2 fold in each case. The cell cycle status result with MOLM13 cells [9] and in the series on MV4;11 cells [10] was “potently induced G0/G1 arrest” throughout. For the same compound, the cells becoming apoptotic with MOLM13 cells [1] (10 nM, 72 hours, MOLM13) is recorded as greater than 70%. Besides, the viable cells entry in the series on MOLM13 cells [1] (10 nM, 72 hours, MOLM13 monoculture) is reported as “nearly eliminated all viable MOLM13 cells”. Further, the “viable cell numbers and apoptosis, single agent” value in the series with MOLM13 cells [1] (ONO-7475 alone (10nM or 50 nM), 48 hours, MOLM13) is “effective”. Moreover, the “phosphorylation of S6” value in the series with phosphorylation of S6 is listed as “inhibited the phosphorylation of S6”. The p-FLT3 result in the series on FLT3 phosphorylation (MOLM13) is given as “greatly reduced”; in the series with FLT3 phosphorylation (MV4;11) it was “nearly eliminated”. The “mice with reduced leukemic burden compared to control (IVIS imaging)” value in the series on MOLM13 luc/gfp cells (0.004% ONO-7475 feed, Day 14) is listed as “three out of five”. In addition, in the series with MOLM13 luc/gfp cells (0.013% ONO-7475 feed), the “leukemia infiltration in the liver (H&E)” value is “little, if any, AML cells in the liver; also recorded: minimal presence of MOLM13 cells in the liver”. Besides, the “suppression of MCL-1” value in the series with MCL-1 (10 nM, MOLM13) is greater than 80%. The “reduction of MCL-1” value in the series on MCL-1 (100 nM, MV4;11) was 50%. Besides, the “reduction of CCNB1 mRNA relative to B2M” value in the series with CCNB1 mRNA is given as “at least 60%”. In addition, the “reduction of CDK1 mRNA relative to B2M” value with CDK1 mRNA is on record as “at least 60%”. In the series on AXL [11], the AXL protein result was “induced AXL”. The “suppression of PLK-1 mRNA compared with MOLM13” value with PLK-1 mRNA (10 nM and 50 nM, MV4;11) is “more potently suppressed”. The “reduction of PLK-1 mRNA relative to B2M” value is reported as ~ 60% in the series with PLK-1 mRNA (10 nM) and ~ 80% in the series on PLK-1 mRNA (50 nM). For the same compound, the p38 phosphorylation entry with p38 phosphorylation is listed as “p38 phosphorylation was reduced”.
